Data: publication PMC10165662 (Bioorganic & medicinal chemistry letters, 2023)
Entries after “also recorded” stand apart in the source; their conditions may differ. Peptide text beside a SMILES is read from it. * marks the point of attachment. AMC = Cc1cc(=O)oc2cc(N*)ccc12

Target: 20S proteasome (sCP), β5 subunit (Homo sapiens, UniProt P28074)
Type: biochemical
Conditions: Figures 2C and 4B
Outline: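 Purified human constitutive 20S proteasome (5 nM) incubated with LLVY-conjugated test substrate (10 μM in aminocoumarin time course) up to 4 h at 37 °C. Free LLVY [M+H] EIC quantified by single-quadrupole LC-MS against a purified LLVY standard curve (20–1250 pmol; LOQ 20 pmol), giving % cleaved. Reference fluorogenic substrates included each replicate; triplicates; one-way ANOVA.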

## Cc1cc(=O)oc2cc(NC(=O)[C@H](Cc3ccc(O)cc3)NC(=O)[C@@H](NC(=O)[C@H](CC(C)C)NC(=O)[C@@H](N)CC(C)C)C(C)C)ccc12 [LLVY-AMC] (H-LLVY-{AMC})
  Rate of hydrolysis by the sCP in time-dependent MS analysis (in words): hydrolyzed by the sCP faster than TAS-1; also recorded: faster rate than the molecule with 6-aminocoumarin
